Measurements reported in paper PMC3001191 (Cancer research, 2010).

What was measured:
VEGFR2 = VEGFR2 (Homo sapiens, UniProt P35968); experiment: Z'-LYTE SelectScreen kinase profiling; type: biochemical
COT = COT (Homo sapiens, UniProt P41279); experiment: Z'-LYTE SelectScreen kinase profiling; type: biochemical
[1] = test system: WM266.4 (^V600DBRAF) cells; experiment: DNA synthesis; type: cell-based, human; settings: WM266.4 cells, 0.1 μM 1t for 24 h
How it was run: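 Cells were grown in DMEM with 10% FBS at 37 °C in 10% CO2. They were seeded at 10^5 per well in 6-well plates and treated with 0.1 µM compound for 24 h. DNA synthesis was measured with 0.8 µCi tritiated label per well. Cells were harvested by trypsinization and an aliquot was filter-captured and scintillation-counted as for suspension cells.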

^V600EBRAF = ^V600EBRAF (Homo sapiens, UniProt P15056, V600E); experiment: Z'-LYTE SelectScreen kinase profiling; type: biochemical
[2] = test system: cell lines in which BRAF is wildtype; experiment: SRB growth inhibition assay, cell line panel; type: cell-based, human; settings: 5 d exposure
How it was run: (§1)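 Growth inhibition was measured by sulforhodamine B across a panel of melanoma, colon and breast cancer cell lines after 5 d continuous exposure. Seeding density was optimized per line to keep growth logarithmic. Curves used 10-point dilution series in quadruplicate and were fitted to give IC50/GI50. Lines were grouped by BRAF/RAS mutation status for comparison.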

[3] = test system: ^V600EBRAF mutant HT29 cells; experiment: SRB growth inhibition assay, cell line panel; type: cell-based, human
How it was run: as §1

[4] = test system: ^G12VKRAS mutant human colorectal carcinoma SW620 xenografts; experiment: Therapy study, xenograft growth; type: in vivo, mice; settings: 20 mg/kg daily p.o. for 23 d
How it was run: (§2)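 Female Crl:CD1-Foxn1nu mice (>6 weeks) were implanted s.c. with 10^7 A375M or 7 × 10^6 SW620 cells. Tumors grew to 50–150 mm3, and groups of 8 were assigned by stratified tumor volume. Mice received 20 mg/kg/d by gavage (10 ml/kg, DMSO:water 1:19) or vehicle, for 24 d (A375M) or 23 d (SW620). Calipers measured tumors every 3-4 d, and mean volume ± SEM was plotted.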

SRC = SRC (Homo sapiens, UniProt P12931); experiment: Z'-LYTE SelectScreen kinase profiling; type: biochemical
[5] = test system: MEK and ERK phosphorylation in ^V600DBRAF WM266.4 cells; experiment: Western blotting of MAPK signaling; type: cell-based, human; settings: 24 h
How it was run: (§3)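 Cells in DMEM with 10% FBS were exposed to a concentration series for 24 h and lysed. Lysates were blotted for phospho-MEK1/2, MEK1, phospho-ERK1/2, ERK2 and cyclin D1. Detection used Alexa Fluor 680 and 800CW secondary antibodies, with quantification on an infrared scanner.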

BRAF = BRAF (Homo sapiens, UniProt P15056); experiment: Z'-LYTE SelectScreen kinase profiling; type: biochemical
[6] = test system: MEK and ERK phosphorylation in BRAF wild-type D35 melanoma cells; experiment: Western blotting of MAPK signaling; type: cell-based; settings: 24 h, concentrations up to 10 μM
How it was run: as §3

RET = RET (Homo sapiens, UniProt P07949); experiment: Z'-LYTE SelectScreen kinase profiling; type: biochemical
p38γ = p38γ (Homo sapiens, UniProt P53778); experiment: Z'-LYTE SelectScreen kinase profiling; type: biochemical
PDGFRβ = PDGFRβ (Homo sapiens, UniProt P09619); experiment: Z'-LYTE SelectScreen kinase profiling; type: biochemical
PDGFRα = PDGFRα (Homo sapiens, UniProt P16234); experiment: Z'-LYTE SelectScreen kinase profiling; type: biochemical
Pharmacokinetics in mice = type: in vivo; settings: for concentration at 18 h: po, 10 mg/kg
How it was run: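 Female BALB/cAnNCrl mice over 6 weeks old were dosed i.v. at 2 mg/kg (10 ml/kg, DMSO:Tween 20:water 10:1:89). Others received 10 mg/kg by oral gavage (10 ml/kg, DMSO:water 1:19). At 5 min (i.v. only), 15 and 30 min, and 1, 3, 6 and 18 h, 3 mice per point gave heparinized blood for plasma under isoflurane. Femoral muscle was also collected. Plasma levels were compared with the mean 5-d SRB GI50 of BRAF-mutant lines.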

SKMEL23 cells = experiment: SRB growth inhibition assay, cell line panel; type: cell-based, human
How it was run: as §1

[7] = test system: cancer cell lines harboring ^V600D/EBRAF mutations; experiment: SRB growth inhibition assay, cell line panel; type: cell-based, human; settings: 5 d exposure, ^V600D/EBRAF mutant lines
How it was run: as §1

VEGFR1 = VEGFR1 (Homo sapiens, UniProt P17948); experiment: Z'-LYTE SelectScreen kinase profiling; type: biochemical
MET = MET (Homo sapiens, UniProt P08581); experiment: Z'-LYTE SelectScreen kinase profiling; type: biochemical
[8] = test system: MEK and ERK phosphorylation in KRAS mutant SW620 colorectal carcinoma cells; experiment: Western blotting of MAPK signaling; type: cell-based, human; settings: 24 h
How it was run: as §3

[9] = test system: ^V600EBRAF A375M melanoma xenografts; experiment: Therapy study, xenograft growth; type: in vivo, mice; settings: 20 mg/kg q.d. p.o. for 24 d, on completion of the experiment, p<0.05
How it was run: as §2

[10] = test system: ERK1/2 phosphorylation in WM266.4 cells; experiment: Phospho-ERK cell-based ELISA; set-up: species or system human; settings: cellular potency greater
CRAF = CRAF (Homo sapiens, UniProt P04049, Y340D/Y341D); experiment: Z'-LYTE SelectScreen kinase profiling; type: biochemical
FGFR1 = FGFR1 (Homo sapiens, UniProt P11362); experiment: Z'-LYTE SelectScreen kinase profiling; type: biochemical
[11] = test system: MEK phosphorylation in A375M xenografts; experiment: Pharmacodynamics, MEK phosphorylation in tumor xenografts; type: in vivo, mice; settings: single oral dose of 20 mg/kg, 4 h, A375M tumors
How it was run: (§4)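 Female Crl:CD1-Foxn1nu mice (>6 weeks) were inoculated s.c. with 10^7 A375M or 7 × 10^6 SW620 cells. Tumors were grown to 50–150 mm3. Groups of 3-4 mice received one 20 mg/kg oral gavage dose or vehicle and were culled 4 h later. Tumors were snap-frozen, lysed in NP40 buffer and homogenised. Equal protein was probed by quantitative fluorescent Western blot for phospho-MEK1/2 and total MEK1.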

panel of 80 kinases = experiment: Selectivity profile against 80 kinase panel; type: biochemical, human; settings: 1 μM 1t
How it was run: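 Each of 80 kinases was screened at a single 1 µM concentration using the commercial SelectScreen panel under the provider's protocols. Results were expressed as percent inhibition of kinase activity, and kinases inhibited by >70% were singled out.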

[12] = test system: ^T529N,V600EBRAF-expressing Ba/F3 cells; experiment: DNA synthesis; type: cell-based; settings: Mus musculus, BaF3, 24 h, read-out: growth (DNA synthesis) inhibition
How it was run: (§5)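 Ba/F3 lines stably expressing the mutant BRAF were cultured in RPMI1640 with 10% FBS at 37 °C in 10% CO2. Cells (1-5 × 10^4 per well) were exposed to compound for 24 h, with 0.08 µCi [3H]-thymidine added per well for the last 4 h. Cells were then captured on glass-fibre filters and washed twice with PBS and twice with methanol. Incorporated label was counted by scintillation.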

Tolerability in mice = type: in vivo
LCK = LCK (Homo sapiens, UniProt P06239); experiment: Z'-LYTE SelectScreen kinase profiling; type: biochemical
[13] = test system: ^V600EBRAF-expressing Ba/F3 cells; experiment: DNA synthesis; type: cell-based; settings: Mus musculus, BaF3, 24 h, read-out: growth (DNA synthesis) inhibition
How it was run: as §5

p38α = p38α (Homo sapiens, UniProt Q16539); experiment: Z'-LYTE SelectScreen kinase profiling; type: biochemical
KIT = KIT (Homo sapiens, UniProt P10721); experiment: Z'-LYTE SelectScreen kinase profiling; type: biochemical
SW620 cells = experiment: MTS cell proliferation assay; type: cell-based, human; settings: 72 h
How it was run: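 SW620 cells in DMEM with 10% FBS received a range of compound concentrations for 72 h. Proliferation was quantified with MTS reagent. Seeding density was optimized so growth stayed logarithmic throughout treatment. Wells were run in quadruplicate, and comparisons used a t-test.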

^T529N,V600EBRAF = ^T529N,V600EBRAF (Homo sapiens, UniProt P15056, T529N/V600E); experiment: DELFIA kinase assay, gatekeeper mutant; type: biochemical; settings: at up to 10 μM
How it was run: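 Full-length recombinant BRAF construct carrying the gatekeeper and activating substitutions was tested in a 96-well DELFIA assay. The assay measured direct phosphorylation of bacterially produced GST-MEK at 100 µM ATP. Reactions ran in duplicate for 45 min at 20°C, within the linear range, across an 11-concentration response curve. Each value was the mean of 3 independent assays.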

[14] = test system: MEK phosphorylation in SW620 xenografts; experiment: Pharmacodynamics, MEK phosphorylation in tumor xenografts; type: in vivo, mice; settings: single p.o. dose 20 mg/kg, 4 h, KRAS mutant SW620 tumors
How it was run: as §4

[15] = test system: ^V600EBRAF purified kinase; settings: cited from earlier work
^V600EBRAF in cells = settings: cited from earlier work
[16] = female, BALB/cAnNCrl, mouse, plasma, iv, 2 mg/kg
[17] = continuous daily dosing 20 mg/kg in therapy experiments

BRAF, sequence (P15056 whole entry): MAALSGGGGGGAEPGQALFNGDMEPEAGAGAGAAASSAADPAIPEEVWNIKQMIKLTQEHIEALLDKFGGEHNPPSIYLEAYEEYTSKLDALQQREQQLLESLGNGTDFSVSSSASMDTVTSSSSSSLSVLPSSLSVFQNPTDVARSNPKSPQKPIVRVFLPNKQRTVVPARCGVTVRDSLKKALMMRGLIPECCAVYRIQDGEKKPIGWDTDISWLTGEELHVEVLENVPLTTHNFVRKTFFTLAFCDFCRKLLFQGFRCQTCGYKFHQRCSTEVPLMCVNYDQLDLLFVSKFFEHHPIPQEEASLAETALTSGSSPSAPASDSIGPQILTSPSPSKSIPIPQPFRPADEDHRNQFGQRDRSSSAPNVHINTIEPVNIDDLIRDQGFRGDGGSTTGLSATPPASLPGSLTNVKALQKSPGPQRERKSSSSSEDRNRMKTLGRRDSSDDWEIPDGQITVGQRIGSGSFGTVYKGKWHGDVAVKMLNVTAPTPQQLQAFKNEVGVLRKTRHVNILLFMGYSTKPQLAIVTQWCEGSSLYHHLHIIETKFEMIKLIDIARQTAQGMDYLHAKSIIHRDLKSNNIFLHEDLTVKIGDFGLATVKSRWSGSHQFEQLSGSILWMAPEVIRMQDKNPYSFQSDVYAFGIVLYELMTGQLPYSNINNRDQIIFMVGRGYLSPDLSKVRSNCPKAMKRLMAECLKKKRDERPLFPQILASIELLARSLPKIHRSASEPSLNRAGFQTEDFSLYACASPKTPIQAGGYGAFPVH
VEGFR2, sequence (P35968 20-1356): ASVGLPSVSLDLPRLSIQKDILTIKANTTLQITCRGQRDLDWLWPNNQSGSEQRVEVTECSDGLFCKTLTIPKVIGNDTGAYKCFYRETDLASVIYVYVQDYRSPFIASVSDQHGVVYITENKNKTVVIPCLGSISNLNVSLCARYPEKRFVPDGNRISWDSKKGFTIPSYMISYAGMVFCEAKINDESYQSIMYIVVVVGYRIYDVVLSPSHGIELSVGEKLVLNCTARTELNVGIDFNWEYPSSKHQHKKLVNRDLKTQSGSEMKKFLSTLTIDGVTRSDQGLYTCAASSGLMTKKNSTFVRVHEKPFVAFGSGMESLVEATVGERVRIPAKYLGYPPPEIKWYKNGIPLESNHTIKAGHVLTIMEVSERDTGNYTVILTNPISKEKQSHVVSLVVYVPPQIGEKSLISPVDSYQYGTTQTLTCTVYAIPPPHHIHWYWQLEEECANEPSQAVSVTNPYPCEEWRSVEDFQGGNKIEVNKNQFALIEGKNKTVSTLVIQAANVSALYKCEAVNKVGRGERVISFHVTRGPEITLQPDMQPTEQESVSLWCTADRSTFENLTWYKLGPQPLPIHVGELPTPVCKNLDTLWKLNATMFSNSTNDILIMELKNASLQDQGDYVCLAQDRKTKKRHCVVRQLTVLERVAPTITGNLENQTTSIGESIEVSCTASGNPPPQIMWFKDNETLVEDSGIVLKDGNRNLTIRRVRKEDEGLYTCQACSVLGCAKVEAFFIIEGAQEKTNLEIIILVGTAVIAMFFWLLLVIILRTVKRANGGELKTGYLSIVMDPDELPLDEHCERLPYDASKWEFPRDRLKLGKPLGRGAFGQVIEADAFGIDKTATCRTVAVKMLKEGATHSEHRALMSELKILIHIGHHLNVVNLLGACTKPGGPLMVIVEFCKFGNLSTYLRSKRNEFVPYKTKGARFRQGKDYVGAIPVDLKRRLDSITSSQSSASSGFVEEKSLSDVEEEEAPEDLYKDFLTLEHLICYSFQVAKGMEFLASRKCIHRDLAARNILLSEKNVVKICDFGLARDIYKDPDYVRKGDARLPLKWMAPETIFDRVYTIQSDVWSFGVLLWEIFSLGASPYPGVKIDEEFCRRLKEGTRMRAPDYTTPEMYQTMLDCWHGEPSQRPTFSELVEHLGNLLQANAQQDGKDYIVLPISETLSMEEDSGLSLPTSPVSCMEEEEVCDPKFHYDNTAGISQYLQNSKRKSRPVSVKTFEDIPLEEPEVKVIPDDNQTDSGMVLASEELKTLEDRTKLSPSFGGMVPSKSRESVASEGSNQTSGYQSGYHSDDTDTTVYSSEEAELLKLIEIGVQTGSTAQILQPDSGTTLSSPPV
RET, sequence (P07949 29-1114): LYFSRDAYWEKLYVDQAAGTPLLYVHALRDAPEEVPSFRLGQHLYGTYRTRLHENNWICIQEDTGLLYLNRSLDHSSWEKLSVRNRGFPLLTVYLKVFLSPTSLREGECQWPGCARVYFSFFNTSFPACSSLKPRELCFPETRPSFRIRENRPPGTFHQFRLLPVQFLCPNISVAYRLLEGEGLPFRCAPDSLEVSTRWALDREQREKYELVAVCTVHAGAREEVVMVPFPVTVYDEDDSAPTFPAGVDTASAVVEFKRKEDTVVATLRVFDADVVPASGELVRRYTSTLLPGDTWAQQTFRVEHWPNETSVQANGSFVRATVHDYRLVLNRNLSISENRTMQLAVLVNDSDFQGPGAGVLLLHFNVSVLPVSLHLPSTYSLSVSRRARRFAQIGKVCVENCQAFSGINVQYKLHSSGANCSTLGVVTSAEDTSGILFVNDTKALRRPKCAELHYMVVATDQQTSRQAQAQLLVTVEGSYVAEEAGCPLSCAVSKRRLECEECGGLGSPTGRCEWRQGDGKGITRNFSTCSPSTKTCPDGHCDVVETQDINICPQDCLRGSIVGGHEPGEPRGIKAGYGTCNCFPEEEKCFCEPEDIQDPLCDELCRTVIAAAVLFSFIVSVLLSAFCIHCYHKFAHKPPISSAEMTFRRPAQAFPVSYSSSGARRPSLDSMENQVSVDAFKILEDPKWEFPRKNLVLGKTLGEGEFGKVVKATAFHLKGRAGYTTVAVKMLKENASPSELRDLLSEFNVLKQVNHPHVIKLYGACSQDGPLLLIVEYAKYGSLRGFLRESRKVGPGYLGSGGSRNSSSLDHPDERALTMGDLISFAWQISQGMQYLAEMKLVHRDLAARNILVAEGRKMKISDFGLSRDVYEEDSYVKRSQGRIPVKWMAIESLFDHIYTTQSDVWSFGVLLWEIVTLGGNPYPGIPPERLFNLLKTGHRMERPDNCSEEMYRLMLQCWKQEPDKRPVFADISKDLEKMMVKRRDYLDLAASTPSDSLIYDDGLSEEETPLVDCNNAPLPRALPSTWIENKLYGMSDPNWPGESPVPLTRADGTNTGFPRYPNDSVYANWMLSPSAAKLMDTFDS
MET, sequence (P08581 25-1390): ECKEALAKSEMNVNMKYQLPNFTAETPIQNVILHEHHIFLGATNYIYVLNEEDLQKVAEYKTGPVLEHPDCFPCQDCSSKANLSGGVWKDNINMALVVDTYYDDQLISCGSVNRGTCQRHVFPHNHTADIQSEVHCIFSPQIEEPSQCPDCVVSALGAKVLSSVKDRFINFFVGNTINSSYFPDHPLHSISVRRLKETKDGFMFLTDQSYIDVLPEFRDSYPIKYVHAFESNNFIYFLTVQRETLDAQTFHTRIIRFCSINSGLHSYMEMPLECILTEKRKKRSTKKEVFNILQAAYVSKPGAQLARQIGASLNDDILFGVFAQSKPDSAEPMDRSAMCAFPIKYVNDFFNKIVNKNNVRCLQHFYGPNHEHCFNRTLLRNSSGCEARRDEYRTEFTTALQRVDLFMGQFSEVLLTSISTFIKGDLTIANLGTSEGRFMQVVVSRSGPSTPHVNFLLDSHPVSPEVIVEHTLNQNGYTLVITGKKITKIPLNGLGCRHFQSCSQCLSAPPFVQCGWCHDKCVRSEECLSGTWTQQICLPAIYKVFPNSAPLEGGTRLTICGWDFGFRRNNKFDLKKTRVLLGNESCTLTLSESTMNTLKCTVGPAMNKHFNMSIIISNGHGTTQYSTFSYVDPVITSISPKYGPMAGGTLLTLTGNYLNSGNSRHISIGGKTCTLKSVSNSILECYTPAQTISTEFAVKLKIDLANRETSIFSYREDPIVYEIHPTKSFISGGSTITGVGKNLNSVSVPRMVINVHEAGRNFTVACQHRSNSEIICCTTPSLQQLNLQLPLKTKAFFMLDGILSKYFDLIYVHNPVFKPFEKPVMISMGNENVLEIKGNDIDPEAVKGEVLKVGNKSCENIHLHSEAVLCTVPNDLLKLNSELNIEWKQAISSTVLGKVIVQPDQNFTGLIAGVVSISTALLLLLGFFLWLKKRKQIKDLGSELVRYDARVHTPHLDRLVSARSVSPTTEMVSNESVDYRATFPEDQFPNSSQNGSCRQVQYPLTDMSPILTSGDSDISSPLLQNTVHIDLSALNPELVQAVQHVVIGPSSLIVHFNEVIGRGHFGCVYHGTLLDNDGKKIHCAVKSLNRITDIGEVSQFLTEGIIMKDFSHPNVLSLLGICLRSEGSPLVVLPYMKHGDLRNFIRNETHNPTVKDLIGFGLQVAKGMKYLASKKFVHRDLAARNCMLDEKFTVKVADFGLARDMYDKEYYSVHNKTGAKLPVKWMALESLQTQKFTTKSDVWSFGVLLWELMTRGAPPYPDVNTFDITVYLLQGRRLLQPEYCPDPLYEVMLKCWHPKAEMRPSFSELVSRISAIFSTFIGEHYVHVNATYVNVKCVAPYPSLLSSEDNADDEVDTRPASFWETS
p38γ, sequence (P53778 whole entry): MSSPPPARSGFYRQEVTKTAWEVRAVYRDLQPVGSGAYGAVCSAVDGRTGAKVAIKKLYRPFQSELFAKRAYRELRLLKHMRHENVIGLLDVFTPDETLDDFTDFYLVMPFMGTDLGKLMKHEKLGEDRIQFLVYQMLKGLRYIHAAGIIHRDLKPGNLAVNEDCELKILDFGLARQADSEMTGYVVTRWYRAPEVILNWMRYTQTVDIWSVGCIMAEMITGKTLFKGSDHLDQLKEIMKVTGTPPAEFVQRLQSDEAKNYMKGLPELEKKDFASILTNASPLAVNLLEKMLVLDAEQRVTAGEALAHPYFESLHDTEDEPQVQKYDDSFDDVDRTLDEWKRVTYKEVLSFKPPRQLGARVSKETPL
^T529N,V600EBRAF, sequence (P15056 whole entry T529N/V600E): as the sequence (P15056 whole entry) above, with T529N, V600E counted along it
^V600EBRAF, sequence (P15056 whole entry V600E): as the sequence (P15056 whole entry) above, with V600E counted along it

## CSc1cc(Oc2ccnc3[nH]c(=O)cnc23)ccc1NC(=O)Nc1cc(C(C)(C)C)nn1-c1ccc(C)cc1 [Compound 1t, 1-(3-tert-butyl-1-p-tolyl-1H-pyrazol-5-yl)-3-(2-(methylthio)-4-(3-oxo-3,4-dihydropyrido[2,3-b]pyrazin-8-yloxy)phenyl)urea]
VEGFR2
  IC50: 1000 nM
VEGFR2; SelectScreen Panel
  fold less active against VEGFR2/KDR than against ^V600EBRAF: more than 50 fold
COT
  IC50: > 10 µM
[1]
  inhibition of DNA synthesis: profound inhibition
^V600EBRAF
  IC50: 13 nM
[2]
  growth inhibition: relatively ineffective
[3]
  sensitivity relative to the majority of the other BRAF mutant cell lines: less sensitive
[4]
  tumor growth inhibition: No inhibition of tumor growth
SRC
  IC50: 23 nM
[5]
  concentration inhibiting MEK and ERK phosphorylation: 10 to 100 nM
BRAF
  IC50: 81 nM
BRAF; SelectScreen Panel
  fold less active against wildtype BRAF than against ^V600EBRAF: more than 6 fold
[6]
  MEK and ERK phosphorylation / cyclin D1 response: no such responses are observed
RET
  IC50: 4.86 µM
p38γ
  IC50: 1020 nM
PDGFRβ
  IC50: 2430 nM
PDGFRα
  IC50: 439 nM
Pharmacokinetics in mice; female, BALB/cAnNCrl, mouse, femoral muscle
  concentration at 18 h: > 3 µM
Pharmacokinetics in mice; [16]
  clearance: 0.00667 mL/min
  half-life: 408 min
Pharmacokinetics in mice; female, BALB/cAnNCrl, mouse, plasma
  concentration at 18 h: > 19 µM
Pharmacokinetics in mice; mice
  plasma concentration relative to average GI50 for BRAF mutant cancer cell lines: over 100 fold
SKMEL23 cells
  sensitivity relative to the other BRAF/RAS wildtype cells: considerably more sensitive
[7]
  growth inhibition: inhibits the growth
VEGFR1
  IC50: 5.16 µM
MET
  IC50: > 10 µM
[8]
  effect on MEK and ERK phosphorylation: profound increase
[9]
  tumor growth inhibition: 50%
[10]
  cellular potency relative to inhibition of recombinant ^V600EBRAF in vitro: approximately 4 fold
CRAF
  IC50: 12 nM
FGFR1
  IC50: 2580 nM
[11]
  inhibition of MEK phosphorylation: observed
Panel of 80 kinases
  inhibition of kinases in an 80 kinase panel: failed to inhibit most of the kinases
[12]
  inhibition at 1 µM: 21%
Tolerability in mice; 10 and 20 mg/kg/d p.o. for 4 d, body weight monitored a further 27 d
  adverse effects / body weight: No adverse effects were observed
Tolerability in mice; [17]
  body weight loss: less than 10%
  deaths: does not cause any deaths
LCK
  IC50: 6 nM
[13]
  inhibition at 1 µM: 96%
p38α
  IC50: 285 nM
KIT
  IC50: > 10 µM
SW620 cells
  effect on proliferation: small increase in proliferation
^T529N,V600EBRAF
  inhibition of ^T529N,V600EBRAF kinase activity: not inhibited
[14]
  increase in MEK phosphorylation: 2 fold

## CNC(=O)c1cc(Oc2ccc(NC(=O)Nc3ccc(Cl)c(C(F)(F)F)c3)cc2)ccn1 [sorafenib]
[15]
  activity against the purified kinase in vitro: 40 nM
^V600EBRAF in cells
  activity against ^V600EBRAF in cells: 2 to 5 µM
  fold less active in cells than against the purified kinase: approximately 100 fold
